tested on: HeLa; test: Cytotoxicity against human HeLa cells after 24 hrs by trypan blue dye exclusion assay; type: cell-based; conditions: not given
Summary of the method: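 HeLa cells grown in DMEM with penicillin/streptomycin. Compound from DMSO stock was added once cultures reached 70% confluency, then incubated 24 h at 37 °C under CO₂. Cells were PBS-washed, detached with 0.25% trypsin for 5 min, and resuspended in PBS. Trypan blue was added for about 10 min at room temperature. Viable and dead cells were counted by hemacytometer, and IC₅₀ derived.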

Which IC50 does the source give for `COc1ccc(C(=O)/C=C/c2ccc(OCC(=O)NCCCCCCNc3ccnc4cc(Cl)ccc34)cc2)cc1` here?
The IC50 was 40000 nM.

Which IC50 does the source give for `COc1ccc(/C=C/C(=O)c2ccc(OCC(=O)NCCCCCCNc3ccnc4cc(Cl)ccc34)cc2)cc1` here?
The IC50 was 25000 nM.

tested on: not listed separately; test: Selectivity index, ratio of IC50 for human HeLa cells to IC50 for CQ-resistant Plasmodium falciparum W2; type: toxicity, cell-based; conditions: read-out: Ratio IC50
Summary of the method: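 Ratio of HeLa IC50 to W2 IC50. HeLa cells grown in DMEM with penicillin/streptomycin to 70% confluency, dosed from DMSO stocks, and incubated 24 h at 37 °C in CO2. Cells were then washed, trypsinized, stained with trypan blue for about 10 min at room temperature, and viable/dead cells counted by hemacytometer. IC50 fitted from counts.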

For `COc1ccc(C(=O)/C=C/c2ccc(OCC(=O)NCCCCCCNc3ccnc4cc(Cl)ccc34)cc2)cc1`, which selectivity ratio is on record?
Its selectivity ratio is 1130.

Which selectivity ratio does the source give for `COc1ccc(/C=C/C(=O)c2ccc(OCC(=O)NCCCCCCNc3ccnc4cc(Cl)ccc34)cc2)cc1` here?
The selectivity ratio was 1400.

tested on: Plasmodium falciparum; test: Antimalarial activity against CQ-resistant Plasmodium falciparum W2 assessed as parasite growth inhibition after 48 hrs by YOYO-1 dye based flow cytometry; type: functional, organism-based; conditions: W2, 48 h
Summary of the method: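 W2 strain cultured in RPMI-1640 with 10% human serum, sorbitol-synchronized (5%). Ring-stage microcultures exposed to a range of compound concentrations (DMSO ≤0.1% final; 0.1% DMSO controls) for 48 h. Fixed 48 h in 1% formaldehyde/PBS pH 7.4 at room temperature, stained with 1 nM YOYO-1 in 0.1% Triton X-100/PBS, and parasitemia read by flow cytometry. IC50 from nonlinear fit of duplicate experiments.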

Which IC50 does the source give for `COc1ccc(C(=O)/C=C/c2ccc(OCC(=O)O)cc2)cc1` here?
Its IC50 is > 10000 nM.

For `O=C(O)COc1ccc(/C=C/C(=O)c2ccccc2)cc1`, which IC50 is on record?
Its IC50 is > 10000 nM.

With `O=Cc1ccc(OCC(=O)NCCNc2ccnc3cc(Cl)ccc23)cc1` as the molecule, how does the IC50 read?
Its IC50 is 419 nM.

For `O=Cc1ccc(OCC(=O)NCCCNc2ccnc3cc(Cl)ccc23)cc1`, which IC50 is on record?
The IC50 was 73.4 nM.

For `O=Cc1ccc(OCC(=O)NCCCCNc2ccnc3cc(Cl)ccc23)cc1`, which IC50 is on record?
Its IC50 is 444 nM.

Which IC50 does the source give for `O=Cc1ccc(OCC(=O)NCCCCCCNc2ccnc3cc(Cl)ccc23)cc1` here?
The IC50 was 875 nM.

With `O=C(COc1ccc(/C=C/C(=O)c2ccccc2)cc1)NCCNc1ccnc2cc(Cl)ccc12` as the molecule, how does the IC50 read?
Its IC50 is 905 nM.

Which IC50 does the source give for `O=C(COc1ccc(/C=C/C(=O)c2ccccc2)cc1)NCCCNc1ccnc2cc(Cl)ccc12` here?
The IC50 was 109 nM.

Which IC50 does the source give for `O=C(COc1ccc(/C=C/C(=O)c2ccccc2)cc1)NCCCCNc1ccnc2cc(Cl)ccc12` here?
Its IC50 is 139 nM.

For `COc1ccc(C(=O)/C=C/c2ccc(OCC(=O)NCCNc3ccnc4cc(Cl)ccc34)cc2)cc1`, which IC50 is on record?
The IC50 was 379 nM.

With `COc1ccc(C(=O)/C=C/c2ccc(OCC(=O)NCCCNc3ccnc4cc(Cl)ccc34)cc2)cc1` as the molecule, how does the IC50 read?
The IC50 was 221 nM.

Which IC50 does the source give for `COc1ccc(C(=O)/C=C/c2ccc(OCC(=O)NCCCCNc3ccnc4cc(Cl)ccc34)cc2)cc1` here?
The IC50 was 63 nM.

Which IC50 does the source give for `COc1ccc(C(=O)/C=C/c2ccc(OCC(=O)NCCCCCCNc3ccnc4cc(Cl)ccc34)cc2)cc1` here?
Its IC50 is 35.4 nM.

With `O=C(O)COc1ccc(C(=O)/C=C/c2ccccc2)cc1` as the molecule, how does the IC50 read?
Its IC50 is > 10000 nM.

For `COc1ccc(/C=C/C(=O)c2ccc(OCC(=O)O)cc2)cc1`, which IC50 is on record?
Its IC50 is > 10000 nM.

For `CC(=O)c1ccc(OCC(=O)NCCNc2ccnc3cc(Cl)ccc23)cc1`, which IC50 is on record?
The IC50 was 558 nM.

For `CC(=O)c1ccc(OCC(=O)NCCCNc2ccnc3cc(Cl)ccc23)cc1`, which IC50 is on record?
The IC50 was 173 nM.

With `CC(=O)c1ccc(OCC(=O)NCCCCNc2ccnc3cc(Cl)ccc23)cc1` as the molecule, how does the IC50 read?
Its IC50 is 148 nM.

Which IC50 does the source give for `CC(=O)c1ccc(OCC(=O)NCCCCCCNc2ccnc3cc(Cl)ccc23)cc1` here?
The IC50 was 71.1 nM.

Which IC50 does the source give for `O=C(COc1ccc(C(=O)/C=C/c2ccccc2)cc1)NCCNc1ccnc2cc(Cl)ccc12` here?
Its IC50 is 840 nM.

For `O=C(COc1ccc(C(=O)/C=C/c2ccccc2)cc1)NCCCNc1ccnc2cc(Cl)ccc12`, which IC50 is on record?
Its IC50 is 46.3 nM.

Which IC50 does the source give for `O=C(COc1ccc(C(=O)/C=C/c2ccccc2)cc1)NCCCCNc1ccnc2cc(Cl)ccc12` here?
The IC50 was 398 nM.

With `O=C(COc1ccc(C(=O)/C=C/c2ccccc2)cc1)NCCCCCCNc1ccnc2cc(Cl)ccc12` as the molecule, how does the IC50 read?
Its IC50 is 4070 nM.

Which IC50 does the source give for `COc1ccc(/C=C/C(=O)c2ccc(OCC(=O)NCCNc3ccnc4cc(Cl)ccc34)cc2)cc1` here?
The IC50 was 2740 nM.

With `COc1ccc(/C=C/C(=O)c2ccc(OCC(=O)NCCCNc3ccnc4cc(Cl)ccc34)cc2)cc1` as the molecule, how does the IC50 read?
Its IC50 is 50.5 nM.

Which IC50 does the source give for `COc1ccc(/C=C/C(=O)c2ccc(OCC(=O)NCCCCNc3ccnc4cc(Cl)ccc34)cc2)cc1` here?
The IC50 was 170 nM.

Which IC50 does the source give for `COc1ccc(/C=C/C(=O)c2ccc(OCC(=O)NCCCCCCNc3ccnc4cc(Cl)ccc34)cc2)cc1` here?
Its IC50 is 17.8 nM.

For `C[C@@H]1CC[C@H]2[C@@H](C)C(=O)O[C@@H]3O[C@@]4(C)CC[C@@H]1[C@]32OO4` [ARTEMISININ], which IC50 is on record?
The IC50 was 6.5 nM.
